Compound activity (PubChem BioAssay)
A selection: hits, their analogues and other compounds. The true share with any hit is near 2.6%.
ABHD5 PLIN5 PPI – ABHD5-PLIN5 interaction inhibitors, primary screen, cell lysate, split luciferase complementation, luminescence; Split G. princeps luciferase complementation, 4 h; inhibition, % at 4 µM; actives 0.78% (n = 360,000); AID 602281, 2012;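 active = inhibition above the mean inhibition across every tested compound plus 3 SD, cut at about 22% in these data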;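 note: 0% = DMSO only wells and the 100% control is not disclosed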
Target sequence (Q00G26 whole entry, looked up): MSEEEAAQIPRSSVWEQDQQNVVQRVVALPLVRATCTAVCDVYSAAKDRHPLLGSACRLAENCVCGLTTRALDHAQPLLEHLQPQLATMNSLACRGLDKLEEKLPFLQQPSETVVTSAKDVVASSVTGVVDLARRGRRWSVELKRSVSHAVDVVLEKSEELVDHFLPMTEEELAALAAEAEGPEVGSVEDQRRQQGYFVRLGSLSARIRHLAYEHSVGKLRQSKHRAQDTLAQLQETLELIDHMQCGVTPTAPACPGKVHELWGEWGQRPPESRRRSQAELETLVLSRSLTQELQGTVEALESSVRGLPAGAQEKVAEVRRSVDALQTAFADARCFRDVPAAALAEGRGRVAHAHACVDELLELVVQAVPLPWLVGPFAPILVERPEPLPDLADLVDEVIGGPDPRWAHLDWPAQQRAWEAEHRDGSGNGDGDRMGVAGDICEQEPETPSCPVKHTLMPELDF
Target sequence (Q8WTS1 whole entry, looked up): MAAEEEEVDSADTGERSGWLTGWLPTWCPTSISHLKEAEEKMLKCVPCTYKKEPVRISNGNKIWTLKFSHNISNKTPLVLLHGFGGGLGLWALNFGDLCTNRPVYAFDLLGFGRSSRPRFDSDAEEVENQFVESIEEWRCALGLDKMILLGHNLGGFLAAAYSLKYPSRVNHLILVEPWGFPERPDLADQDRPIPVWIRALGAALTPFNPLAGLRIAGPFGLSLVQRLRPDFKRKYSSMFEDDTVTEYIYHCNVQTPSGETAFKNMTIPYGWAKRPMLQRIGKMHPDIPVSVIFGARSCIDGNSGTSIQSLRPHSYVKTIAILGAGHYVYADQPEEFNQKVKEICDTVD
rCAG binder – binders of r(CAG) RNA repeats, primary screen, biochemical, fluorescence; AID 651821, 2012; inhibition, % at 3 µM; actives 1.3% (n = 370,000); r(CAG) RNA repeat, TO-PRO-1 dye displacement fluorescence;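 active = inhibition above the plate cutoff, the mean of all test compounds on that plate plus 3 SD, cut at about 35% in these data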;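 note: 0% = DMSO alone and 100% = 100 µM mitoxantrone as full dye displacement; higher means more dye released from RNA so lower well fluorescence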
NadD block – inhibitors of S. aureus NadD, primary screen, biochemical, colorimetric, uHTS; Nicotinate-nucleotide adenylyltransferase NadD (Staphylococcus aureus N315); purified NadD enzyme, colorimetric absorbance read-out; inhibition, % at 20 µM; actives 0.78% (n = 360,000); in the data active = inhibition above about 26%
HCV core dimer – inhibitors of HCV core protein dimerization, primary screen, biochemical, TR-FRET, high-throughput; TR-FRET GST/Flag-core106 dimerization, 1536-well; inhibition, % at 5 µM; actives 0.33% (n = 300,000); AID 1899, 2009;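 active = inhibition above the mean of all tested compounds plus 3 SD, set per screening campaign, cut at about 45% in these data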
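test system = GST/Flag-tagged HCV core106 proteins | probe or stimulus = Eu donor and XL665 acceptor anti-tag antibodies | times = compound-protein-antibody incubation 4 h at 22.5 °C | signal = TR-FRET, excitation 340 nm, emission 617 and 671 nm | measure = percent inhibition of core106 dimerization signal | controls = wells lacking GST-core106 and wells with excess unlabelled core106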
rCAG binder conf – small molecules binding CAG repeat RNA – biochemical, fluorescence, confirmation. inhibition, % at 3 µM. r(CAG) RNA repeat, TO-PRO-1 dye displacement fluorescence. actives 70% (n = 4,300). shares compounds with rCAG binder;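 active = inhibition above a per-plate cutoff, the mean inhibition of sample wells plus 3 SD, cut at about 35% in these data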;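 note: loss of TO-PRO-1 fluorescence as compound displaces dye from 1x1 AA loop RNA; 0% = DMSO only wells and 100% = 100 µM mitoxantrone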
dCAG dye counter – displacement of TO-PRO-1 from CAG DNA duplex, counter-screen for rCAG RNA repeat binder project, biochemical, fluorescence, TO-PRO-1 dye, d(CAG) DNA oligo; d(CAG) DNA oligo TO-PRO-1 dye displacement; actives 94% (n = 4,300); shares compounds with rCAG binder; AID 652068, 2013; inhibition, % at 3 µM;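 active = inhibition above its plate's cutoff, the mean test-well inhibition plus 3 SD, cut at about 4.8% in these data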;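 note: 0% = DNA dye mix with DMSO and 100% = 100 µM mitoxantrone; hits displace the dye from DNA and so lower well fluorescence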
An asterisk follows results filed as active.

Results for O=C1NN(c2cccc(Br)c2)C(=O)/C1=C\c1ccccc1 ?
ABHD5 PLIN5 PPI: -2.4; rCAG binder: 77.5*; NadD block: 15.8; HCV core dimer: -2.6; rCAG binder conf: 38.8*; dCAG dye counter: 10.9*

How did O=S(=O)(/N=C(/Nc1nc2ccccc2s1)c1ccccc1)c1ccc(F)cc1 do in these assays?
ABHD5 PLIN5 PPI: -1.3; rCAG binder: 38.0*; NadD block: 2.8; rCAG binder conf: 30.7; dCAG dye counter: 6.6*

Results for COC(=O)[C@]12C[C@H](CC(=O)N3CCOCC3)C(=O)N(Cc3ccccc3)C1=C[C@H](COCc1ccccc1)O[C@@H]2C ?
rCAG binder: -1.4

How did Cc1ccc(S(=O)(=O)N(C(=O)c2ccncc2)c2ccc(OC(=O)c3ccncc3)c3ccccc23)cc1 do in these assays?
ABHD5 PLIN5 PPI: 19.4; rCAG binder: 6.9; NadD block: 13.2; HCV core dimer: -7.7

What do the screens show for `CCCCC[C@@H]1C=C(C(=O)O)[C@H](c2ccc(C)cc2)N1S(=O)(=O)c1ccc(C)cc1`?
ABHD5 PLIN5 PPI: 3.4; rCAG binder: 73.7*; NadD block: 1.1; rCAG binder conf: 52.7*; dCAG dye counter: 17.7*

Results for CC(=O)c1ccc(NC(=O)C(C)OC(=O)c2ccc(NS(=O)(=O)c3ccc(F)c(F)c3)cc2)cc1 (configuration not stated) ?
ABHD5 PLIN5 PPI: 2.1; rCAG binder: 52.6*; NadD block: 2.0; HCV core dimer: 7.6; rCAG binder conf: 42.6*; dCAG dye counter: 17.2*

How did COc1ccc(C(=Cc2ccccc2)C(=O)O)cc1 do in these assays?
ABHD5 PLIN5 PPI: -0.4; rCAG binder: 2.5; NadD block: -2.6

How did CN(C)c1cccc(C(=O)Nc2ccc(S(=O)(=O)Nc3nccs3)cc2)c1 do in these assays?
ABHD5 PLIN5 PPI: -1.0; rCAG binder: 35.9*; NadD block: 10.4; rCAG binder conf: 28.1; dCAG dye counter: 10.0*

How did O=C(Cc1c(C(=O)O)[nH]c2ccc(Cl)cc12)Nc1ccc2c(c1)OCCO2 do in these assays?
ABHD5 PLIN5 PPI: -1.8; rCAG binder: 49.7*; NadD block: -3.9; HCV core dimer: 2.9; rCAG binder conf: 41.8*; dCAG dye counter: 8.4*

What do the screens show for `COC(=O)c1cc2c(c3c4ccccc4n(S(=O)(=O)c4cccc(C)c4)c13)C(=O)N(Cc1ccccc1OC)C2`?
rCAG binder: 17.1

How did O=C(Nc1ccc(Cl)c(S(=O)(=O)N2CCOCC2)c1)c1cc(-c2ccccn2)nc2ccccc12 do in these assays?
ABHD5 PLIN5 PPI: 11.5; rCAG binder: 4.1; NadD block: 3.5; HCV core dimer: 7.4

Results for CCOC(=O)c1csc(NC(=O)COc2ccc(Cl)cc2Cl)n1 ?
ABHD5 PLIN5 PPI: 2.4; rCAG binder: 0.0; NadD block: -8.2; HCV core dimer: -0.4

How did COc1cc(/C=C2\C(=N)N3N=C(S(C)(=O)=O)SC3=NC2=O)cc(OC)c1OCCOc1ccccc1C do in these assays?
ABHD5 PLIN5 PPI: 4.8; rCAG binder: 55.5*; NadD block: 25.6*; HCV core dimer: 23.3; rCAG binder conf: 92.5*; dCAG dye counter: 81.3*

What do the screens show for `O=C(NCC1CCCO1)c1cc(-c2ccco2)nc2ccccc12` (configuration not stated)?
ABHD5 PLIN5 PPI: 6.7; rCAG binder: 21.5; NadD block: -0.6; HCV core dimer: 20.8

What do the screens show for `N#CCC(=O)Nc1sc2c(c1C(N)=O)CCCC2`?
ABHD5 PLIN5 PPI: -12.6; rCAG binder: 35.0*; NadD block: 1.5; HCV core dimer: 4.6; rCAG binder conf: 3.5; dCAG dye counter: 4.5*

Results for COc1ccc(S[C@]2(C(=O)N3CCOCC3)CC(=O)N(c3ccc(C#N)cc3)[C@@H]2c2ccc(OC)cc2)cc1 ?
rCAG binder: 6.7

How did Cc1cc(/C=C2\C(=N)N3N=C(S(C)(=O)=O)SC3=NC2=O)c(C)n1Cc1ccccc1 do in these assays?
ABHD5 PLIN5 PPI: 2.5; rCAG binder: 65.8*; NadD block: 27.7; HCV core dimer: 28.4; rCAG binder conf: 89.0*; dCAG dye counter: 61.6*

How did Cc1ccc(S(=O)(=O)C2CS(=O)(=O)CC2O)cc1 (configuration not stated) do in these assays?
ABHD5 PLIN5 PPI: 3.0; rCAG binder: -0.7; NadD block: -2.9; HCV core dimer: -5.3

Results for CC(=O)Oc1cc(C)c(Cl)c2c(OC(C)=O)cc(C(C)=O)c(O)c12 ?
rCAG binder: 40.2*; rCAG binder conf: 20.9; dCAG dye counter: 6.8*
